Measured values from different studies.
Protocols differ between the studies behind these lines.
Target: Ephrin type-B receptor 1 (EPHB1, Homo sapiens, UniProt P54762)
Sequence (P54762 18-984, as in one of the studies): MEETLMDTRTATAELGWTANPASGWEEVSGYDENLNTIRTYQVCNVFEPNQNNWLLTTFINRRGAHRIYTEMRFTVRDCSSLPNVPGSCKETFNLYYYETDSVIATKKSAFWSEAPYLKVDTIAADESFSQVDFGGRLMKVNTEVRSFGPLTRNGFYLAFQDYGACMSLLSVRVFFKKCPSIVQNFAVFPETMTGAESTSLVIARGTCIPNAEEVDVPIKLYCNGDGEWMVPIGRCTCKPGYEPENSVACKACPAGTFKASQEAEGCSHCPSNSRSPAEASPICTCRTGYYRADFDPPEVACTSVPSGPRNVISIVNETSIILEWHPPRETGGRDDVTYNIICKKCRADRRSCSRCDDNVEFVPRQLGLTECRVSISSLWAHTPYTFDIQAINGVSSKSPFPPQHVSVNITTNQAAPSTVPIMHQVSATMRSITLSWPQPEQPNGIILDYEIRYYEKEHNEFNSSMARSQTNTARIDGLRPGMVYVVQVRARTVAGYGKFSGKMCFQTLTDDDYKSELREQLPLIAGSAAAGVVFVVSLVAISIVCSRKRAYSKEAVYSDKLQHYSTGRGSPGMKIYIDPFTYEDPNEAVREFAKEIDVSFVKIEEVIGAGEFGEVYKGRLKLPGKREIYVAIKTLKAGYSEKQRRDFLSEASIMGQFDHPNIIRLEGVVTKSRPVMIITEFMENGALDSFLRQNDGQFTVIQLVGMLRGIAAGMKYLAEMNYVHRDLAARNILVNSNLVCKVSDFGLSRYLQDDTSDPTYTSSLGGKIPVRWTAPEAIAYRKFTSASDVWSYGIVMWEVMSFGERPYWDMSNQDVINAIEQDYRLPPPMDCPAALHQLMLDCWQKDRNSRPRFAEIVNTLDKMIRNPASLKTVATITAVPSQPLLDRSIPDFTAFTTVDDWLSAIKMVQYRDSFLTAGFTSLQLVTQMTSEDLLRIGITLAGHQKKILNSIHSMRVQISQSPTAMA

Compound	test	setting	remaining binding
Nc1ncc2c(n1)-c1c([nH]c3ccc(C#CC4CC4)cc13)CCCC2	binding, competition with immobilised ligand	1 µM	92%
O=c1nc(-c2ccccn2)sc2ccccc12	cell-free assay, competition with immobilised ligand	1 µM	88%
N[C@H]1CCN(c2nccc(-c3cnn4ncccc34)n2)C1	binding	1 µM	100%
CCN1CCN(Cc2ccc(C(=O)Nc3ccc(C)c(Oc4ccc5c(c4)CC(=O)N5)c3)cc2C(F)(F)F)CC1	binding, competition with immobilised ligand	1 µM	100%
Nc1cnc(N2CCc3cc(S(=O)(=O)Nc4c(F)cc(Cl)cc4F)cc(N4CCCC4=O)c32)nc1	cell-free assay, competition with immobilised ligand	1 µM	92%
O=C(NCCCN1CCOCC1)c1ccc(Nc2ncc(Cl)c(-c3ccc(Cl)s3)n2)cc1	binding, competition with immobilised ligand	1 µM	58%
COc1cnc(Nc2cccc(S(N)(=O)=O)c2)nc1N1CCN(c2ccccc2)CC1	binding, competition with immobilised ligand	1 µM	97%
COc1ncc2cc3ccccc3nc2c1C#N	cell-free assay, competition with immobilised ligand	5 µM	91%
N#CC1(c2ccccn2)CCN(Cc2cc(C(=O)N3CCCC3)c(=O)n3ccccc23)CC1	cell-free assay, competition with immobilised ligand	1 µM	91%
O=C(NCCCN1CCOCC1)c1ccc(Nc2nccc(-c3cc4ccccc4s3)n2)cc1	binding, competition with immobilised ligand	1 µM	77%
O=C(NCC1CCOCC1)c1n[nH]cc1NC(=O)c1c(F)cccc1F	binding, competition with immobilised ligand	1 µM	100%
CC1CCCN1c1nccc(-c2cnn3ncccc23)n1 (stereo not drawn)	binding	1 µM	100%
CC(C)(O)c1cncc(-c2nc3ccc(F)cc3n2C2CC2)c1	cell-free assay, competition with immobilised ligand	1 µM	100%
C[C@H]1CCN(c2nccc(-c3cnn4ncccc34)n2)C1	binding	1 µM	100%
O=C(c1ccc(Nc2ncc(Cl)c(-c3cc4ccccc4s3)n2)cc1)N1CCC(N2CCCC2)CC1	binding, competition with immobilised ligand	1 µM	33%
Cc1cnn2ncc(-c3ccnc(N(C)C)n3)c2c1	binding	1 µM	100%
O=C(N[C@H]1CCCCC/C=C\C2C[C@@]2(C(=O)O)NC(=O)[C@@H]2C[C@@H](Oc3ccncc3)CN2C1=O)OC1CCCC1 (stereo partly drawn)	cell-free assay, competition with immobilised ligand	1 µM	100%
CN(CCCC(F)(F)F)c1nccc(-c2cnn3ncccc23)n1	binding	1 µM	91%
CNC(=O)[C@@H]1CC[C@@H](n2c(-c3ccc4cnccc4c3)nc3ccc(C(=O)NCc4cccc(C(N)=O)c4)cc32)C1	binding, competition with immobilised ligand	1 µM	100%
CN1CCN(c2cnc3c(C4CCN(C(=O)c5ccc(OC(F)(F)F)cc5N)CC4)ncnc3c2)CC1	cell-free assay, competition with immobilised ligand	1 µM	100%
c1cnn2ncc(-c3ccnc(N4CCC45COC5)n3)c2c1	binding	1 µM	100%
